Results reported in ChEMBL document CHEMBL1139884, “Structure-based design, synthesis, and A-site rRNA cocrystal complexes of functionally novel aminoglycoside antibiotics: C2" ether analogues of paromomycin” (2007).
≈ marks a conversion by molar mass, not a printed value.

Tests used:
Escherichia coli = assay: Antimicrobial activity against Escherichia coli ATCC 25922 after 20 to 24 hrs; type: functional
In short: (§1)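 Broth microdilution in duplicate; compound in 2.5% DMSO in water, overnight culture added to a final inoculum of about 10^2-10^3 CFU/well. Growth read as A595 after 20-24 h at 37°C, relative to a no-compound well. MIC reported as a range: complete inhibition at the higher concentration, viable cells at the lower. Ampicillin and tetracycline are the positive controls.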

Staphylococcus aureus = assay: Antimicrobial activity against Staphylococcus aureus ATCC 13709 after 20 to 24 hrs; type: functional; in short: as §1

Row | MIC (Escherichia coli) [µg/mL] | MIC (Staphylococcus aureus) [µg/mL] | Structure (SMILES)
1 | 1.5 (≈ 1.98 µM) | 3 (≈ 3.97 µM) | NC[C@@H]1O[C@H](O[C@H]2[C@@H](OCCNCC3CCCNC3)[C@H](O[C@@H]3[C@@H](O)[C@H](N)C[C@H](N)[C@H]3O[C@H]3O[C@H](CO)[C@@H](O)[C@H](O)[C@H]3N)O[C@@H]2CO)[C@H](N)[C@@H](O)[C@@H]1O (stereo partly drawn)
2 | 25 (≈ 34.9 µM) | 3 (≈ 4.19 µM) | NCCCNCCO[C@H]1[C@H](O[C@@H]2[C@@H](O)[C@H](N)C[C@H](N)[C@H]2O[C@H]2O[C@H](CO)[C@@H](O)[C@H](O)[C@H]2N)O[C@H](CO)[C@H]1O[C@H]1O[C@@H](CN)[C@@H](O)[C@H](O)[C@H]1N
3 | 6 (≈ 10.8 µM) | 6 (≈ 10.8 µM) | NCCCNCCO[C@H]1[C@H](O[C@@H]2[C@@H](O)[C@H](N)C[C@H](N)[C@H]2O[C@H]2O[C@H](CO)[C@@H](O)[C@H](O)[C@H]2N)O[C@H](CO)[C@H]1O
4 | 3 (≈ 3.86 µM) | 0.6 (≈ 0.772 µM) | NC[C@@H]1O[C@H](O[C@H]2[C@@H](OCCNCCCc3ccccc3)[C@H](O[C@@H]3[C@@H](O)[C@H](N)C[C@H](N)[C@H]3O[C@H]3O[C@H](CO)[C@@H](O)[C@H](O)[C@H]3N)O[C@@H]2CO)[C@H](N)[C@@H](O)[C@@H]1O
5 | 12 (≈ 18.2 µM) | 12 (≈ 18.2 µM) | NC[C@@H]1O[C@H](O[C@H]2[C@@H](OCCO)[C@H](O[C@@H]3[C@@H](O)[C@H](N)C[C@H](N)[C@H]3O[C@H]3O[C@H](CO)[C@@H](O)[C@H](O)[C@H]3N)O[C@@H]2CO)[C@H](N)[C@@H](O)[C@@H]1O
6 | 10 (≈ 12.2 µM) | 5 (≈ 6.08 µM) | COc1cc(CCNCCO[C@H]2[C@H](O[C@@H]3[C@@H](O)[C@H](N)C[C@H](N)[C@H]3O[C@H]3O[C@H](CO)[C@@H](O)[C@H](O)[C@H]3N)O[C@H](CO)[C@H]2O[C@H]2O[C@@H](CN)[C@@H](O)[C@H](O)[C@H]2N)cc(OC)c1
7 | > 50 | 6 (≈ 8.34 µM) | NC[C@@H]1O[C@H](O[C@H]2[C@@H](OCCc3ccccc3)[C@H](O[C@@H]3[C@@H](O)[C@H](N)C[C@H](N)[C@H]3O[C@H]3O[C@H](CO)[C@@H](O)[C@H](O)[C@H]3N)O[C@@H]2CO)[C@H](N)[C@@H](O)[C@@H]1O
8 | 20 (≈ 25.7 µM) | 5 (≈ 6.43 µM) | NC[C@@H]1O[C@H](O[C@H]2[C@@H](OCCOCCCc3ccccc3)[C@H](O[C@@H]3[C@@H](O)[C@H](N)C[C@H](N)[C@H]3O[C@H]3O[C@H](CO)[C@@H](O)[C@H](O)[C@H]3N)O[C@@H]2CO)[C@H](N)[C@@H](O)[C@@H]1O
9 | 12 (≈ 15.3 µM) | 1 (≈ 1.27 µM) | NC[C@@H]1O[C@H](O[C@H]2[C@@H](OCCNc3cnc4ccccc4c3)[C@H](O[C@@H]3[C@@H](O)[C@H](N)C[C@H](N)[C@H]3O[C@H]3O[C@H](CO)[C@@H](O)[C@H](O)[C@H]3N)O[C@@H]2CO)[C@H](N)[C@@H](O)[C@@H]1O
10 | 50 (≈ 68 µM) | 6 (≈ 8.17 µM) | NC[C@@H]1O[C@H](O[C@H]2[C@@H](OCCNc3ccccc3)[C@H](O[C@@H]3[C@@H](O)[C@H](N)C[C@H](N)[C@H]3O[C@H]3O[C@H](CO)[C@@H](O)[C@H](O)[C@H]3N)O[C@@H]2CO)[C@H](N)[C@@H](O)[C@@H]1O
11 | 5 (≈ 6.02 µM) | 0.6 (≈ 0.722 µM) | NC[C@@H]1O[C@H](O[C@H]2[C@@H](OCCNCCc3ccc(C(F)(F)F)cc3)[C@H](O[C@@H]3[C@@H](O)[C@H](N)C[C@H](N)[C@H]3O[C@H]3O[C@H](CO)[C@@H](O)[C@H](O)[C@H]3N)O[C@@H]2CO)[C@H](N)[C@@H](O)[C@@H]1O
12 | 5 (≈ 5.66 µM) | 1.2 (≈ 1.36 µM) | CCCCCCCCN(CCCCCCCC)CCO[C@H]1[C@H](O[C@H]2C(O[C@H]3O[C@H](CO)[C@@H](O)[C@H](O)[C@H]3N)[C@@H](N)C[C@@H](N)[C@@H]2O)O[C@H](CO)[C@H]1O[C@H]1O[C@@H](CN)[C@@H](O)[C@H](O)[C@H]1N (stereo partly drawn)
13 | > 100 | > 100 | N[C@H]1[C@@H](O[C@H]2[C@H](O[C@@H]3O[C@H](CO)[C@@H](O)[C@H]3O)[C@@H](O)[C@H](N)C[C@@H]2N)O[C@H](CO)[C@@H](O)[C@@H]1O
14 | 3 (≈ 4.01 µM) | 3 (≈ 4.01 µM) | NC[C@@H]1O[C@H](O[C@H]2[C@@H](OCCNCc3ccccc3)[C@H](O[C@@H]3[C@@H](O)[C@H](N)C[C@H](N)[C@H]3O[C@H]3O[C@H](CO)[C@@H](O)[C@H](O)[C@H]3N)O[C@@H]2CO)[C@H](N)[C@@H](O)[C@@H]1O
